Results from ChEMBL document CHEMBL1649278, “Characterization of a new metallo-beta-lactamase gene, bla(NDM-1), and a novel erythromycin esterase gene carried on a unique genetic structure in Klebsiella pneumoniae sequence type 14 from India” (2009).
≈ marks a conversion by molar mass, not a printed value.

What was measured:
[1] = test system: Escherichia coli; assay: Antibacterial activity against Escherichia coli J53 harboring beta-lactamase NDM-1 by Etest method; format: functional
Procedure, shortened: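 Transconjugant of E. coli J53 recipient, mated with donor on blood agar without selection for 18 h. Selected on MacConkey agar with sodium azide (100 μg/ml) plus ceftazidime (8 μg/ml). Transfer confirmed by indole test and PCR for the MBL gene. Susceptibility read by Etest.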

[2] = test system: Klebsiella pneumoniae; assay: Antibacterial activity against Klebsiella pneumoniae 05-560 by Etest method; format: functional
[3] = test system: Klebsiella pneumoniae; assay: Ratio of Kcat to Km for Klebsiella pneumoniae 05-560 beta-lactamase IMP1
[4] = test system: Escherichia coli; assay: Antibacterial activity against Escherichia coli NF-NDM-1 by Etest method; format: functional
[5] = test system: Klebsiella pneumoniae; assay: Activity of Klebsiella pneumoniae 05-560 beta-lactamase IMP1 by spectrophotometry
[6] = test system: Escherichia coli; assay: Antibacterial activity against Escherichia coli TOP10 harboring beta-lactamase NDM-1 by Etest method; format: functional
Procedure, shortened: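 Fragments from BamHI, EcoRI or HindIII digests of K. pneumoniae 05-506 DNA were cloned into vector pK18 and electroporated into E. coli TOP10. Transformants were selected on LB agar with X-gal (30 μg/ml), ceftazidime (6 μg/ml) and kanamycin (25 μg/ml). Susceptibility read by Etest.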

[7] = test system: Escherichia coli; assay: Antibacterial activity against Escherichia coli TOP10 by Etest method; format: functional
[8] = test system: Escherichia coli; assay: Antibacterial activity against Escherichia coli J53 by Etest method; format: functional

Compound	MIC [1]	MIC [2]	kcat/Km [3]	MIC [4]	Km [5]	kcat [5]	MIC [6]	MIC [7]	MIC [8]
C[C@H]1[C@H](NC(=O)/C(=N\OC(C)(C)C(=O)O)c2csc(N)n2)C(=O)N1S(=O)(=O)O [AZTREONAM]	24 µg/mL (≈ 55.1 µM)	> 256 µg/mL	< 100 M⁻¹ s⁻¹	24 µg/mL (≈ 55.1 µM)	> 1000 µM	> 0.01 s⁻¹	0.25 µg/mL (≈ 0.574 µM)	–	–
CC1(C)S[C@@H]2[C@H](NC(=O)[C@H](N)c3ccccc3)C(=O)N2[C@H]1C(=O)O [AMPICILLIN]	> 256 µg/mL	> 256 µg/mL	4.8e+06 M⁻¹ s⁻¹	> 256 µg/mL	200 µM	950 s⁻¹	> 256 µg/mL	12 µg/mL (≈ 34.3 µM)	4 µg/mL (≈ 11.4 µM)
CCN1CCN(C(=O)N[C@@H](C(=O)N[C@@H]2C(=O)N3[C@@H]2SC(C)(C)[C@@H]3C(=O)O)c2ccccc2)C(=O)C1=O [PIPERACILLIN]	> 256 µg/mL	> 256 µg/mL	–	> 256 µg/mL	–	–	–	0.5 µg/mL (≈ 0.966 µM)	1 µg/mL (≈ 1.93 µM)
CC1(C)S[C@@H]2[C@H](NC(=O)Cc3ccccc3)C(=O)N2[C@H]1C(=O)O	–	–	620000 M⁻¹ s⁻¹	–	520 µM	320 s⁻¹	–	–	–
C[C@@H](O)[C@H]1C(=O)N2C(C(=O)O)=C(S[C@@H]3CN[C@H](C(=O)N(C)C)C3)[C@H](C)[C@H]12 [MEROPENEM]	> 32 µg/mL	> 256 µg/mL	–	> 32 µg/mL	–	–	12 µg/mL (≈ 31.3 µM)	0.064 µg/mL (≈ 0.167 µM)	0.064 µg/mL (≈ 0.167 µM)
CO/N=C(\C(=O)N[C@@H]1C(=O)N2C(C(=O)[O-])=C(C[N+]3(C)CCCC3)CS[C@H]12)c1csc(N)n1	24 µg/mL (≈ 49.9 µM)	> 256 µg/mL	660000 M⁻¹ s⁻¹	24 µg/mL (≈ 49.9 µM)	11 µM	7 s⁻¹	8 µg/mL (≈ 16.6 µM)	–	–
CO/N=C(\C(=O)N[C@@H]1C(=O)N2C(C(=O)O)=C(COC(C)=O)CS[C@H]12)c1csc(N)n1 [CEFOTAXIME]	> 256 µg/mL	> 256 µg/mL	350000 M⁻¹ s⁻¹	> 256 µg/mL	4 µM	1.3 s⁻¹	> 256 µg/mL	0.125 µg/mL (≈ 0.274 µM)	0.064 µg/mL (≈ 0.141 µM)
CC(=O)OCC1=C(C(=O)O)N2C(=O)[C@@H](NC(=O)Cc3cccs3)[C@H]2SC1 [CEPHALOTHIN]	> 256 µg/mL	> 256 µg/mL	2.4e+06 M⁻¹ s⁻¹	> 256 µg/mL	21 µM	48 s⁻¹	> 256 µg/mL	8 µg/mL (≈ 20.2 µM)	4 µg/mL (≈ 10.1 µM)
